molecular target: Platelet-activating factor receptor (Mus musculus) (UniProt Q62035); test: Ability to protect mice from lethal effects after administration of PAF (Platelet-Activating Factor); format: functional, organism-based
Procedure, shortened: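 Mice received the test agent orally and were then given a lethal PAF injection. ED50 was taken as the oral dose that protected the animals from PAF-induced death.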

Platelet-activating factor receptor (Mus musculus), sequence (Q62035 whole entry): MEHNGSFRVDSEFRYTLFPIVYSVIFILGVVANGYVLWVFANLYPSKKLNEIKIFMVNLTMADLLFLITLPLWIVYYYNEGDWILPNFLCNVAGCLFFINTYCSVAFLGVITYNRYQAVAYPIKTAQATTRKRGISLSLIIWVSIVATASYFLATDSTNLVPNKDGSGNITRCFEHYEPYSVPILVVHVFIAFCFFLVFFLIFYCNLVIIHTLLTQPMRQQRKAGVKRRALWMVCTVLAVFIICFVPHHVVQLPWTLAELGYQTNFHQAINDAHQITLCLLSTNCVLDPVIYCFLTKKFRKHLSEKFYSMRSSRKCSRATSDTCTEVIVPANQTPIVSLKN

Row | Compound | ED50 [mg/kg]
1 | Cc1nc2cnccc2n1-c1ccc(C2=Nc3ccccc3NC(=O)C2)cc1 | 0.5
2 | Cc1nc2cnccc2n1-c1ccc(C2CC(=O)N(C)c3cc(Cl)c(Cl)cc3C2)cc1 (stereo not given) | 0.03
3 | Cc1nc2cnccc2n1-c1ccc(C2=Nc3ccccc3N(C)C(=O)C2)cc1 | 0.03
4 | Cc1cc2c(cc1C)NC(=O)CC(c1ccc(-n3c(C)nc4cnccc43)cc1)=N2 | 0.12
5 | Cc1nc2cnccc2n1-c1ccc(C2CC(=O)Nc3cc(Cl)c(Cl)cc3C2)cc1 (stereo not given) | 0.05
6 | Cc1nc2cnccc2n1-c1ccc(C2=Nc3cc(Cl)c(Cl)cc3NC(=O)C2)cc1 | 0.07
7 | Cc1nc2cnccc2n1-c1ccc(C2=CCC(=O)c3ccccc3N2)cc1 | 0.75
8 | Cc1nc2cnccc2n1-c1ccc(C2=Nc3cc(Cl)c(Cl)cc3C(=O)NC2)cc1 | 0.2

system: Mus musculus; test: The compound was tested for their ability to protect mice from lethal effects after administration of PAF (Platelet-Activating Factor); format: functional
Procedure, shortened: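 Mice were given the compound orally and then a lethal injection of PAF. The value is the oral dose (ED50) that protected the mice from PAF-induced death.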

Row | Compound | ED50 [mg/kg]
9 | CCOC(=O)C1=C(c2ccc(-n3c(C)nc4cnccc43)cc2)NC(C)=C(C(=O)Nc2ccccn2)C1c1ccccc1Cl (stereo not given) | 0.26
10 | Cc1nnc2n1-c1sc3c(c1C(c1ccccc1Cl)=NC2)CC(C(=O)N1CCOCC1)C3 (stereo not given) [BEPAFANT] | 0.1

Source: ChEMBL document CHEMBL1128538, “Novel antagonists of platelet-activating factor. 1. Synthesis and structure-activity relationships of benzodiazepine and benzazepine derivatives of 2-methyl-1-phenylimidazo[4,5-c]pyridine” (J Med Chem, 1995)
